The list is not random: actives were taken first. Their share in the collection is about 1.4%.
ZTA DNA inh: blocks Epstein-Barr virus ZTA, an EBNA-1 counter-screen | ZTA-DNA binding, fluorescence polarization | AID 2234 | inhibition, % at 11 µM | 320,000 tested, 0.15% active | P03206; in the data active = inhibition above about 33%
Target sequence (P03206 whole entry, looked up): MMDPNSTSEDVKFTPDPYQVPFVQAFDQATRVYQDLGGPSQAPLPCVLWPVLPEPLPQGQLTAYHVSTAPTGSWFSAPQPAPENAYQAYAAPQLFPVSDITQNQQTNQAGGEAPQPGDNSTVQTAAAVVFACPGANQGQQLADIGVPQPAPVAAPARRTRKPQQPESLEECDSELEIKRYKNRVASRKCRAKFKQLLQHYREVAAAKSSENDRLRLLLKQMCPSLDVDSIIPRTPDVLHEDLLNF
HCV core dimer: inhibitors of HCV core protein dimerization, primary screen, biochemical, TR-FRET, high-throughput. AID 1899, 2009. 300,000 tested, 0.33% active. TR-FRET GST/Flag-core106 dimerization, 1536-well. inhibition, % at 5 µM;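 active = inhibition above the mean of all tested compounds plus 3 SD, set per screening campaign, cut at about 45% in these data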
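Assay system: GST-tagged and Flag-tagged HCV core protein residues 1-106 / Times: compound-protein-antibody incubation 4 h at 22.5 °C / Signal: time-resolved FRET, ex 340 nm, em 617 and 671 nm / Evaluation: % inhibition based on acceptor/donor emission ratio / Benchmarks: wells lacking GST-core106 and wells with excess unlabelled core106 / Repeats: singlicate, one well per compound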
SUMO HTRF inh: inhibitors of in vitro SUMOylation cascade, primary screen, biochemical, HTRF, uHTS; SUMO-conjugating enzyme UBC9 (Homo sapiens), P63279; HTRF SUMOylation assay, SAE1/SAE2 + UBC9; inhibition, % at 35 µM; 290,000 tested, 0.36% active; in the data active = inhibition above about 50%, passing the limit was not always enough
Target sequence (P63279 whole entry, looked up): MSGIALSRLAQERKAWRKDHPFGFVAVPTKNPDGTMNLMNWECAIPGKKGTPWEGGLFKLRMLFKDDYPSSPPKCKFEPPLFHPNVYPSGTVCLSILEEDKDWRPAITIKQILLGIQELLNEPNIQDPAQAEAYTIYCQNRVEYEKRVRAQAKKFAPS
EBNA-1 inhibitor: EBNA-1 DNA-binding inhibitors, primary screen, biochemical, fluorescence polarization; inhibition, % at 14.8 µM; 300,000 tested, 0.34% active; AID 1950, 2009; in the data active = inhibition above about 28%
HCV NS3 hel inh: inhibitors of HCV NS3 helicase, primary screen, biochemical, Cy5 molecular beacon fluorescence. Hepatitis C virus NS3 helicase. NS3 helicase DNA unwinding. inhibition, % at 10.9 µM. 290,000 tested, 0.56% active. AID 1800, 2009;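 active = inhibition above the mean of all tested compounds plus 3 SD, set per campaign, cut at about 35% in these data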;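 note: 0% = DMSO wells and 100% = thioflavine S control wells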
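Assay system: hepatitis C virus NS3 helicase domain fragment enzyme. Also added: annealed dual-labelled DNA beacon duplex, ATP-started. Timing: 1 h reaction at 25 °C, ATP-initiated. Technique: Cy5 fluorescence at 0 and 60 min, beacon hairpin quenching. Evaluation: % inhibition of unwinding. Replication: one well per compound.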
EBNA-1 confirm: EBNA-1 DNA-binding inhibitors, retest, confirmation, biochemical, fluorescence polarization, triplicate. shares compounds with EBNA-1 inhibitor. Recombinant EBNA-1 DBD, Cy5-DNA fluorescence polarization. inhibition, % at 14.8 µM. 830 tested, 35% active. AID 2292, 2010;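 active = mean inhibition across replicates above a set limit taken from the earlier primary screen, cut at about 28% in these data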;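 note: plate controls were EBNA-1 protein with DMSO for no effect and wells lacking EBNA-1 for full effect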
ZTA counter trip: EBV Zta DNA binding inhibitors, counter-screen for EBNA-1 inhibitor project, biochemical, fluorescence polarization, triplicate | shares compounds with EBNA-1 inhibitor | Zta-ZRE DNA binding, Cy5 fluorescence polarization | inhibition, % at 11.1 µM | 830 tested, under 10 active;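 active = mean inhibition over triplicates above a set limit taken from the primary EBNA-1 screen, cut at about 37% in these data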;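 note: purified full length Zta protein with Cy5 labeled ZRE DNA probe; 0% = Zta with DMSO and 100% = wells lacking Zta protein; inhibitors lower polarization by freeing the labeled DNA probe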
* = called active by the depositor; nt = not tested or not shown.

SMILES	ZTA DNA inh	HCV core dimer	SUMO HTRF inh	EBNA-1 inhibitor	HCV NS3 hel inh	EBNA-1 confirm	ZTA counter trip
CCNC(=S)N/N=C/c1c(C)nn(-c2cccc(Cl)c2)c1Cl	12	17	23	57*	-5	48*	0
Cc1ccc(-c2nn3c(C)nnc3s2)cc1NC(=O)c1ccc(-c2ccc(Cl)cc2Cl)o1	13	40	44	37*	19	2	-11
COc1cccc(Cn2nnc(C(=O)NCc3ccc4c(c3)OCO4)c2N)c1	0	3	9	10	-1	nt	nt
O=C(CCN1C(=O)/C(=C/c2cccs2)SC1=S)NC1=NCCS1	-4	-3	17	34*	11	0	-5
CCc1ccccc1N(C)S(=O)(=O)c1ccc2[nH]cc(C(=O)N3CCc4ccccc43)c(=O)c2c1	4	19	14	28*	-39	3	-1
CCC(=O)Nc1ccc(Cl)c(NC(=S)NC(=O)c2cc3ccccc3o2)c1	-3	-3	15	39*	0	18	3
COc1cc(OC)c(/C=C2\SC(=O)N(CC(=O)Nc3ccccc3F)C2=O)c(OC)c1	-5	10	25	96*	6	67*	-1
Brc1cccc(OCCSc2ncccn2)c1	-6	4	-17	-12	4	nt	nt
CCOC(=O)c1ccc(S(=O)(=O)N2CCN(Cc3cc4c(cc3O)OCO4)CC2)cc1	-1	nt	nt	nt	nt	nt	nt
O=C(NC(=S)NCc1nc2ccccc2[nH]1)c1ccc(F)cc1	20	4	2	33*	-3	-13	-12
Cc1nnc(NC(=O)CSc2ncnc3scc(-c4ccccc4)c23)s1	13	5	-60	34*	1	29*	-7
Cc1cc(C)c2sc(NC(=O)C3=COCCO3)nc2c1	-5	-24	3	2	0	nt	nt
CC(=O)c1cccc(NC(=S)N2CCN(CCN3C(=O)c4cccc5cccc(c45)C3=O)CC2)c1	-3	1	17	34*	-1	19	-15
CC(/C=N/n1c(-c2ccc(Cl)cc2)n[nH]c1=S)=C\c1ccco1	1	41	13	0	19	nt	nt
O=C(N/N=C/c1ccc(COc2ccc(Br)cc2)o1)c1ccco1	-14	5	17	59*	-6	6	2
Cc1cccc(OCCCN2C(=O)C(=O)c3cc(C)ccc32)c1	-5	7	-3	3	-6	nt	nt
COc1ccc(C(=O)Nc2ccccc2C(=O)O)cc1NC(=O)C(c1ccccc1)c1ccccc1	14	12	25	1	16	nt	nt
CCOc1ccc(N(C)S(=O)(=O)c2c[nH]c(C(=O)OC)c2)cc1	0	-1	-4	-2	-2	nt	nt
CCOc1ncccc1C(=O)OCC(=O)Nc1ccc2c(c1)OCCO2	-6	nt	nt	nt	nt	nt	nt
Cc1cnc(NC(=O)c2c(Cl)cnn2C)s1	2	6	8	9	11	nt	nt
COc1ccc(Nc2nc(N(C)c3ccccc3)nc(N)c2[N+](=O)[O-])cc1	14	1	-16	34*	-12	40*	0
Cc1cccc(NC(=O)CSc2ncnc3c2oc2ccccc23)c1	10	7	16	-1	-3	nt	nt
O=C(COC(=O)c1ccc(CNS(=O)(=O)c2ccc(F)c(Cl)c2)cc1)NCC1CCCCC1	-11	3	-8	31*	4	0	-1
O=C(COC(=O)COc1cccc(C(F)(F)F)c1)NC1CCCC1	8	2	nt	14	nt	nt	nt
O=C(N/N=C\c1ccc(CNS(=O)(=O)c2ccc(Cl)cc2)o1)C(=O)Nc1ccc(Oc2ccccc2)cc1	7	16	24	29*	7	30*	-1
SMILES	ZTA DNA inh	HCV core dimer	SUMO HTRF inh	EBNA-1 inhibitor	HCV NS3 hel inh	EBNA-1 confirm	ZTA counter trip
Cc1ccc(CNC(=O)c2cc(S(=O)(=O)N3CCCCC3)ccc2N2CCOCC2)cc1	-9	nt	nt	nt	nt	nt	nt
Cn1c(/C(C#N)=C/c2ccc(-c3ccc(S(N)(=O)=O)cc3)o2)nc2ccccc21	7	2	6	40*	0	38*	14
O=C(c1ccc2[nH]c(=O)c(=O)[nH]c2c1)N1CCN(c2ccccc2)CC1	18	5	14	7	9	nt	nt
CC1CCC2C(=O)N(c3cccc(C(=O)Nc4ccccc4Cl)c3)C(=O)C2C1 (stereo not drawn)	0	-1	7	-1	-3	nt	nt
Cc1ccc(NC(=O)C2CC(=O)N/C(=N/N=C/c3ccco3)S2)cc1C (stereo not drawn)	-12	-5	2	30*	8	4	-10
CCN(CC)S(=O)(=O)c1cc(NC(=O)CSc2nc3c(cc2C#N)C(=O)CC(C)(C)C3)ccc1C	10	5	-24	32*	-1	-8	-12
Cc1cccc(N2CCN(S(=O)(=O)c3ccc4c(c3)n(C)c(=O)c(=O)n4C)CC2C)c1 (stereo not drawn)	6	6	4	35*	5	0	14
Cc1ccc(-c2nnc(NCc3nc4ccccc4[nH]3)c3ccccc23)cc1S(=O)(=O)N(C)C	7	4	-10	93*	-81	37*	2
CCCOc1ccc(C(F)(F)F)cc1NC(=O)C1CC(=O)N(Cc2ccco2)C1 (stereo not drawn)	1	nt	nt	nt	nt	nt	nt
COc1ccc([C@H]2CC(=O)C=C(c3cc(C(F)(F)F)cc(C(F)(F)F)c3)C2)cc1	-4	nt	nt	nt	nt	nt	nt
CC(C)C(=O)Nc1cccc(C(=O)OCC(=O)c2ccc(Cl)cc2Cl)c1	4	2	8	41*	-1	79*	8
COc1ccc(/C=C/C(=O)Oc2cccc(/C=N/NC(=O)c3cccc(F)c3)c2)cc1	0	23	3	29*	6	3	1
CCN1CCN(C(=O)Cn2nc(C)c3sc4ccccc4c3c2=O)CC1	12	7	7	-4	2	nt	nt
CN(C(=O)Cn1nnc(-c2ccccc2)n1)C1CCS(=O)(=O)C1 (stereo not drawn)	4	1	nt	6	nt	nt	nt
Cc1ccccc1OCc1nnc(SCC(=O)Nc2ccc3nc(SCC(=O)Nc4ccccc4)sc3c2)n1C	-16	17	5	44*	-2	43*	12
O=C(Nc1ccc(N2CCN(c3ccc(C(F)(F)F)cn3)CC2)nc1)c1cccs1	2	4	1	39*	0	14	-3
CCOc1cc2c(C#N)c(N3CCCCC3)nc(N)c2c(N)n1	-2	10	96	-3	6	nt	nt
